# Experimental data taken from ChEMBL document CHEMBL5038647, “Elastase Inhibitor Cyclotheonellazole A: Total Synthesis and In Vivo Biological Evaluation for Acute Lung Injury” (J Med Chem, 2022).
# “And” between values parts separate entries of the source, which are not always exact repeats. Equal values may be shown once. The source made the active and inactive calls. No cut-off for these calls is given here. *1 amine or outer side, *2 acyl side, *3 side chain or, on linkers, in order; H or OH if unused. Where a SMILES comes first, the peptide text is derived from it. Bridges are numbered along the chain shown (N, C = ends). [ ]: non-standard residue; d: D form. The star is where a group is joined. X2 = O=C(/C=C/c1csc([C@H](Cc2ccc(O)cc2)N[*:1])n1)[*:2]; X1 = CC[C@H](C)[C@H](N[*:1])C(=O)C(=O)[*:2]; X3 = CC[C@H](C)[C@H](N[*:1])C(O)C(=O)[*:2]; Benzoyl(4-OH) = O=C(c1ccc(O)cc1)*; Cya = N[C@@H](CS(=O)(=O)O)C(=O)O; MeOSuc = COC(=O)CCC(=O)*; Nva = CCC[C@H](N)C(=O)O; Dap = NC[C@H](N)C(=O)O; CH2Cl = ClC*
# Columns and labels:
# [1] = Inhibition of porcine pancreatic elastase incubated for 40 mins in presence of DQ elastin substrate by fluorescence multiwell plate reader; design: species or system Sus scrofa
# Outline: (§1)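 Fluorescence elastase assay with DQ elastin substrate at 25 μg/mL and either porcine pancreatic elastase at 0.4 U/mL or human neutrophil elastase at 0.2 U/mL. Enzyme, substrate and increasing inhibitor concentrations were incubated 40 min at rt in the dark, then read at ex 485/em 535 nm. Each experiment was run three times; paired Student's t test against controls.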
# [2] = Inhibition of elastase (unknown origin); design: species or system Homo sapiens
# Outline: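 EnzChek kit, DQ elastin substrate 25 μg/mL with porcine pancreatic elastase 0.4 U/mL or human neutrophil elastase 0.2 U/mL. Increasing inhibitor concentrations, 40 min at room temperature in the dark. Fluorescence read at ex 485/em 535 nm. Three repeats; paired Student's t test against controls.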
# Mus musculus [3] = test: Antiinflammatory activity against bleomycin-induced acute lung injury C57BL/6 mouse model assessed as reduction in lung edema by measuring reduction in lung wet/dry ratio at 30 mg/kg, ip administered for upto 5 days relative to control; assay type: functional, organism-based; conditions: time day <=5
# Outline: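 Same BLM model: C57BL/6J males, intratracheal BLM 4 mg/kg, then 30 mg/kg ip daily up to 5 days in 10% DMSO/90% saline, sacrifice day 6, n = 8 per group. Left lungs were weighed immediately, dried at 78 °C for 48 h to stable weight and reweighed to give the wet/dry ratio. Dead animals were excluded.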
# Mus musculus [4] = test: Antiinflammatory activity against bleomycin-induced acute lung injury C57BL/6 mouse model assessed as fold reduction in lung edema by measuring thickness of the alveolar deterioration at 30 mg/kg, ip administered for upto 5 days by HE-staining relative to control; assay type: functional; conditions: time day <=5
# Outline: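 Male C57BL/6J mice, 8 weeks old, n = 8/group. ALI induced by intratracheal BLM (4 mg/kg, in 0.1 mL saline) under chloral hydrate anaesthesia; sham controls got saline. Drug given ip at 30 mg/kg in 10% DMSO/90% saline daily for up to 5 days. Sacrifice on day 6; right lung formalin-fixed, 4 μm HE sections, three images per lung, blinded histologist scoring; dead animals excluded.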
# Mus musculus [5] = test: Antiinflammatory activity against bleomycin-induced acute lung injury C57BL/6 mouse model assessed as reduction in pathological changes in lung at 30 mg/kg, ip administered for upto 5 days by HE-staining based assay; assay type: functional, organism-based; conditions: time day <=5
# Outline: (§2)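 Male C57BL/6J mice, 8 weeks old, n = 8 per group, anaesthetised with chloral hydrate. ALI was induced by intratracheal BLM 4 mg/kg in 0.1 mL saline; controls received saline. Drug was given at 30 mg/kg ip daily for up to 5 days in 10% DMSO/90% saline (vehicle alone for controls), with sacrifice on day 6. Right lungs were formalin-fixed, sectioned at 4 μm and HE-stained. A histologist scored three images per lung blind; dead animals were excluded.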
# Mus musculus [6] = test: Antiinflammatory activity against bleomycin-induced acute lung injury C57BL/6 mouse model assessed as reduction in inflammatory cell infiltration in lung at 30 mg/kg, ip administered for upto 5 days by HE-staining based assay; assay type: functional, organism-based; conditions: time day <=5; outline: as §2
# [7] = Inhibition of elastase (unknown origin) at 1.25 uM by fluorescence microtiter plate method relative to control; conditions: Homo sapiens
# Outline: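 Single-concentration screen: elastin substrate and elastase were incubated with test compounds at 1.25 μM in the EnzChek fluorescence elastase format (40 min, rt). Activity was read against controls, with three repeats.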
# Homo sapiens = species on record: Homo sapiens; test: Inhibition of elastase (unknown origin) at 2.5 uM by fluorescence microtiter plate method relative to control
# Outline: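 Elastin substrate plus elastase incubated with a single inhibitor level (reference inhibitor MeOSu-AAPV-CMK at 2.5 μM, others at 1.25 μM). EnzChek DQ elastin fluorescence, ex 485/em 535 nm, 40 min at room temperature. Three repeats.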
# [8] = Cytotoxicity against human 293T/ACE2 cells assessed as reduction in cell viability upto 100 uM incubated for 24 hrs by CCK-8 assay; assay type: toxicity, cell-based; conditions: 293t/ace2, 24 h
# Outline: (§3)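 Cells (ACE2-overexpressing 293T stable line or BEAS-2B lung epithelial) were seeded at 1 × 10^4 per well and left about 12 h to adhere. They were exposed to graded compound concentrations for 24 h. CCK-8 was added and incubated 2 h at 37 °C, then OD450 read. Viability was expressed as percentage; IC50 was computed.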
# Neutrophil elastase [9] = biological target: T1, Neutrophil elastase (Homo sapiens, UniProt P08246); test: Inhibition of human neutrophil elastase; outline: as §1
# T1 sequence (P08246 whole entry): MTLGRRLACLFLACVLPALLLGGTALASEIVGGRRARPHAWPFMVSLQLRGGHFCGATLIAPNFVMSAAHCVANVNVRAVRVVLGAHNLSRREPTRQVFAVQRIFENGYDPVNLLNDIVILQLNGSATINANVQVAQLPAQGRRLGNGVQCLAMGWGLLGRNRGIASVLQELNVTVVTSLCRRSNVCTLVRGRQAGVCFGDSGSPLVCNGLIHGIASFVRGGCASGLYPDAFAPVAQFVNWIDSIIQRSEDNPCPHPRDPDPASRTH
# BEAS-2B = test: Cytotoxicity against human BEAS-2B cells assessed as reduction in cell viability upto 100 uM incubated for 24 hrs by CCK-8 assay; assay type: toxicity, cell-based; outline: as §3
# Neutrophil elastase [10] = biological target: T1, Neutrophil elastase; test: Inhibition of human neutrophil elastase incubated for 40 mins in presence of DQ elastin by fluorescence microtiter plate method
Compound,IC50 [1] [nM],Activity (Mus musculus [3]),fold change (FC) (Mus musculus [4]),Activity (Mus musculus [5]),Activity (Mus musculus [6]),inhibition [7],further results
CC(C)(C)C(=O)Oc1ccc(S(=O)(=O)Nc2ccccc2C(=O)NCC(=O)O)cc1,2960,Active,1,Active,Active,,IC50 [2]: 44 nM
CCC[C@@H]1NC(=O)[C@@H](NC(=O)[C@H](C)NC(=O)CNC(=O)c2ccc(O[Si](C)(C)C(C)(C)C)cc2)CNC(=O)[C@H](CS(=O)(=O)O)NC(=O)/C=C/c2csc(n2)[C@H](Cc2ccc(O[Si](C)(C)C(C)(C)C)cc2)NC(=O)C(=O)[C@H]([C@@H](C)CC)NC1=O,,,,,,46.6%,
COC(=O)CCC(=O)N[C@@H](C)C(=O)N[C@@H](C)C(=O)N1CCC[C@H]1C(=O)N[C@H](C(=O)CCl)C(C)C (MeOSuc-AAPV-CH2Cl),,,,,,,inhibition (Homo sapiens): 23.2%
CCC[C@@H]1NC(=O)[C@@H](NC(=O)[C@H](C)NC(=O)CNC(=O)c2ccc(O)cc2)CNC(=O)[C@H](CS(=O)(=O)[O-])NC(=O)/C=C/c2csc(n2)[C@H](Cc2ccc(O)cc2)NC(=O)C(=O)[C@H]([C@@H](C)CC)NC1=O.[Na+] ({Benzoyl(4-OH)}-GA[Dap][Nva][X1][X2][Cya]; lactam 3-C),114,Active,1,Active,Active,3.6% and 3.8%,Activity [8]: Non-Toxic; IC50 (Neutrophil elastase [9]): 0.034 nM; Activity (BEAS-2B): Non-Toxic; IC50 (Neutrophil elastase [10]): 321 nM
CCC[C@@H]1NC(=O)[C@@H](NC(=O)[C@H](C)NC(=O)CNC(=O)c2ccc(O)cc2)CNC(=O)[C@H](CS(=O)(=O)O)NC(=O)/C=C/c2csc(n2)[C@H](Cc2ccc(O)cc2)NC(=O)C(O)[C@H]([C@@H](C)CC)NC1=O (some centres undefined) ({Benzoyl(4-OH)}-GA[Dap][Nva][X3][X2][Cya]; lactam 3-C),,,,,,94%,
